Published values collected from several papers.
Lines come from different studies, so protocols differ.
MMP7: Matrilysin (MMP7, Homo sapiens, UniProt P09237)

SMILES | target | effect on | action | technique | tested at | quantity | result
CCOC(=O)c1ccc(OC(=O)CCCCCNC(=N)N)cc1 | MMP7 | enzyme activity | inhibitor |  | 10 µM | inhibition | 3%
Nc1ncc(-c2nc(N3CCOCC3)nc(N3CCOCC3)n2)c(C(F)F)n1 | Serine/threonine-protein kinase 17B (STK17B, Homo sapiens, UniProt O94768) | binding |  | competition with immobilised ligand | 10 µM | remaining binding | 85%
Cc1nn(C)cc1-c1nc2c(N3CCN(Cc4ccc(Cl)cc4)CC3)c(Cl)cnc2[nH]1 | Serine/threonine-protein kinase 32A (STK32A, Homo sapiens, UniProt Q8WU08) | binding |  | competition with immobilised ligand | 1 µM | remaining binding | 100%
COc1ncccc1-c1cnn2ccc(N3CCN(C(=O)OC(C)C)CC3)nc12 | Phosphatidylinositol 4-phosphate 5-kinase type-1 gamma (PIP5K1C, Homo sapiens, UniProt O60331) | binding |  | competition with immobilised ligand | 1 µM | remaining binding | 53%
O=c1ccc2ccc3occc3c2o1 | Aldehyde dehydrogenase 1A1 (ALDH1A1, Homo sapiens, UniProt P00352) | enzyme activity | inhibitor | absorbance | 10 µM | activity vs control | 61%
Cc1cc(=O)oc2cc(NC(=O)[C@H](CCCNC(=N)N)NC(=O)[C@H](CCCNC(=N)N)NC(=O)[C@@H](NC(=O)[C@H](CCCNC(=N)N)NC(=O)OC(C)(C)C)C(C)C)ccc12 | Furin (FURIN, Homo sapiens, UniProt P09958) | enzyme activity | substrate | fluorescence |  | Km | 44.6 µM
N=C(N)c1ccc2cc(OC(=O)c3ccc(N=C(N)N)cc3)ccc2c1 | MMP7 | enzyme activity | inhibitor |  | 10 µM | inhibition | 5%
C#Cc1n[nH]c2c(-c3cn([C@@H](C)c4ccccn4)c(=O)[nH]c3=O)cc(F)cc12 | Tyrosine-protein kinase receptor UFO (AXL, Homo sapiens, UniProt P30530) | enzyme activity | inhibitor |  | 0.1 µM | inhibition | 13.4%
